According to ChEMBL document CHEMBL1135620, “Cyclosporins: structure-activity relationships for the inhibition of the human FPR1 formylpeptide receptor” (J Med Chem, 2002):

Each compound was assayed against T1, fMet-Leu-Phe receptor (Homo sapiens, UniProt P21462) (assay: Inhibitory activity against human formylpeptide receptor (FPR) of human leukemia HL-60 cells). Details: not given.
T1 sequence (P21462 whole entry): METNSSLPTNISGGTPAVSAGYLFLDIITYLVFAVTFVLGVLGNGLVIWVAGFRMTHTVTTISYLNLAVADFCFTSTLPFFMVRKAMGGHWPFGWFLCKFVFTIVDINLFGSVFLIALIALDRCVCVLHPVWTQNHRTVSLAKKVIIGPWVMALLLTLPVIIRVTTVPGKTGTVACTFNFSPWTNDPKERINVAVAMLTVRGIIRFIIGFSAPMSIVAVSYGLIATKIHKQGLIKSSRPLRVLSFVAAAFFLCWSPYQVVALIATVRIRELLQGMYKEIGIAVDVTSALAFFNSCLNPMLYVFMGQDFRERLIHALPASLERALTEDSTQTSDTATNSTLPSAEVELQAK
Type: cell-based
In short: (§1)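 HL-60 cells differentiated 48 h with 0.2 mM dibutyryl cAMP, washed, then treated with 5 μM cytochalasin B (5–10 min, 37 °C). Stimulated 10 min with 30 nM f-MLF. N-acetyl-β-D-glucosaminidase release read at 410 nm on p-nitrophenyl substrate after spontaneous-release subtraction. Duplicate wells; IC20/IC50 as mean ± SD of independent experiments.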

SMILES	IC50 [µM]
CC/C=C/C[C@@H](C)[C@@H](O)[C@H]1C(=O)N[C@@H](CC)C(=O)N(C)CC(=O)N(C)[C@@H]([C@@H](C)CC)C(=O)N[C@@H](C(C)C)C(=O)N(C)[C@@H](CC(C)C)C(=O)N[C@@H](C)C(=O)N[C@H](C)C(=O)N(C)[C@@H](CC(C)C)C(=O)N(C)[C@@H](CC(C)C)C(=O)N(C)[C@@H](C(C)C)C(=O)N1C	7
C/C=C/C[C@@H](C)[C@@H](O)[C@H]1C(=O)N[C@@H](CCC)C(=O)N(C)CC(=O)N(C)[C@@H](CC(C)C)C(=O)N[C@@H](CC(C)C)C(=O)N(C)[C@@H](CC(C)C)C(=O)N[C@@H](C)C(=O)N[C@H](C)C(=O)N(C)[C@@H](CC(C)C)C(=O)N(C)[C@@H](CC(C)C)C(=O)N(C)[C@@H](C(C)C)C(=O)N1C	> 10
C/C=C/C[C@@H](C)[C@@H](O)[C@H]1C(=O)N[C@@H](CC)C(=O)N(C)CC(=O)N(C)[C@@H](CC(C)C)C(=O)N[C@@H](C(C)C)C(=O)N(C)[C@@H](CC(C)C)C(=O)N[C@@H](C)C(=O)N[C@H](C)C(=O)N(C)[C@@H](CC(C)C)C(=O)N[C@@H](CC(C)C)C(=O)N(C)[C@@H](C(C)C)C(=O)N1C	9.2
CC/C=C/C[C@@H](C)[C@@H](O)[C@H]1C(=O)N[C@@H](CCC)C(=O)N(C)CC(=O)N(C)[C@@H](CC(C)C)C(=O)N[C@@H](C(C)C)C(=O)N(C)[C@@H](CC(C)C)C(=O)N[C@@H](C)C(=O)N[C@H](C)C(=O)N(C)[C@@H](CC(C)C)C(=O)N(C)[C@@H](CC(C)C)C(=O)N(C)[C@@H](C(C)C)C(=O)N1C	> 10
C/C=C/C[C@@H](C)[C@@H](O)[C@H]1C(=O)N[C@@H](CCC)C(=O)N(C)CC(=O)N(C)[C@@H](CC(C)C)C(=O)N[C@@H](C(C)C)C(=O)N[C@@H](CC(C)C)C(=O)N[C@@H](C)C(=O)N[C@H](C)C(=O)N(C)[C@@H](CC(C)C)C(=O)N(C)[C@@H](CC(C)C)C(=O)N(C)[C@@H](C(C)C)C(=O)N1C	> 10
C/C=C/C[C@@H](C)[C@@H](O)[C@H]1C(=O)N[C@@H](C(C)C)C(=O)N(C)CC(=O)N(C)[C@@H](CC(C)C)C(=O)N[C@@H](C(C)C)C(=O)N(C)[C@@H](CC(C)C)C(=O)N[C@@H](C)C(=O)N[C@H](C)C(=O)N(C)[C@@H](CC(C)C)C(=O)N[C@@H](CC(C)C)C(=O)N(C)[C@@H](C(C)C)C(=O)N1C	> 3
C/C=C/C[C@@H](C)[C@@H](O)[C@H]1C(=O)N[C@@H](CC)C(=O)N(C)CC(=O)N(C)[C@@H](CC(C)C)C(=O)N[C@@H](C(C)C)C(=O)N[C@@H](CC(C)C)C(=O)N[C@@H](C)C(=O)N[C@H](C)C(=O)N(C)[C@@H](CC(C)C)C(=O)N[C@@H](CC(C)C)C(=O)N(C)[C@@H](C(C)C)C(=O)N1C	1.8
C/C=C/C[C@@H](C)[C@@H](O)[C@H]1C(=O)N[C@@H](CC)C(=O)N(C)CC(=O)N(C)[C@@H](CC(C)C)C(=O)N[C@@H](C(C)C)C(=O)N(C)[C@@H](CC(C)C)C(=O)N[C@@H](C)C(=O)N[C@H](C)C(=O)N(C)[C@@H](CC(C)C)C(=O)N(C)[C@@H](CC(C)C)C(=O)N[C@@H](C(C)C)C(=O)N1C	> 10
C/C=C/C[C@@H](C)[C@@H](O)[C@H]1C(=O)N[C@@H]([C@@H](C)O)C(=O)N(C)CC(=O)N(C)[C@@H](CC(C)C)C(=O)N[C@@H](CC(C)C)C(=O)N(C)[C@@H](CC(C)C)C(=O)N[C@@H](C)C(=O)N[C@H](C)C(=O)N(C)[C@@H](CC(C)C)C(=O)N[C@@H](C)C(=O)N(C)[C@@H](C(C)C)C(=O)N1C	3.25
C/C=C/C[C@@H](C)[C@@H](O)[C@H]1C(=O)N[C@@H]([C@@H](C)O)C(=O)N(C)CC(=O)N(C)[C@@H](CC(C)C)C(=O)N[C@@H]([C@@H](C)CC)C(=O)N(C)[C@@H](CC(C)C)C(=O)N[C@@H](C)C(=O)N[C@H](C)C(=O)N(C)[C@@H](CC(C)C)C(=O)N(C)[C@@H](CC(C)C)C(=O)N(C)[C@@H](C(C)C)C(=O)N1C	2.3
C/C=C/C[C@@H](C)[C@@H](O)[C@H]1C(=O)N[C@@H]([C@@H](C)O)C(=O)N(C)CC(=O)N[C@@H](CC(C)C)C(=O)N[C@@H](CC(C)C)C(=O)N(C)[C@@H](CC(C)C)C(=O)N[C@@H](C)C(=O)N[C@](O)(C(C)C)C(=O)N(C)[C@@H](CC(C)C)C(=O)N[C@@H](CC(C)C)C(=O)N(C)[C@@H](C(C)C)C(=O)N1C	0.56
CC/C=C/C[C@@H](C)[C@@H](O)[C@H]1C(=O)N[C@@H](C(C)C)C(=O)N(C)CC(=O)N(C)[C@@H](CC(C)C)C(=O)N[C@@H](C(C)C)C(=O)N(C)[C@@H](CC(C)C)C(=O)N[C@@H](C)C(=O)N[C@H](C)C(=O)N(C)[C@@H](CC(C)C)C(=O)N(C)[C@@H](CC(C)C)C(=O)N(C)[C@@H](C(C)C)C(=O)N1C	> 10
C/C=C/C[C@@H](C)[C@@H](O)[C@H]1C(=O)N[C@@H]([C@@H](C)O)C(=O)N(C)CC(=O)N(C)[C@@H](CC(C)C)C(=O)N[C@@H](CC(C)C)C(=O)N(C)[C@@H](CC(C)C)C(=O)N[C@@H](C)C(=O)N[C@H](C)C(=O)N(C)[C@@H](CC(C)C)C(=O)N[C@@H](CC(C)C)C(=O)N(C)[C@@H](C(C)C)C(=O)N1C	0.59
C/C=C/C[C@@H](C)[C@@H](O)[C@H]1C(=O)N[C@@H](CCC)C(=O)N(C)CC(=O)N(C)[C@@H](CC(C)C)C(=O)N[C@@H](C(C)C)C(=O)N(C)[C@@H](CC(C)C)C(=O)N[C@@H](C)C(=O)N[C@H](C)C(=O)N(C)[C@@H](CC(C)C)C(=O)N[C@@H](CC(C)C)C(=O)N(C)[C@@H](C(C)C)C(=O)N1C	> 3

Same assay, conditions: hl-60

SMILES	IC50 [µM]
C/C=C/C[C@@H](C)[C@@H](O)C1NC(=O)[C@H](C(C)C)N(C)C(=O)[C@H](CC(C)C)N(C)C(=O)[C@H](CC(C)C)N(C)C(=O)[C@@H](C)NC(=O)[C@H](C)NC(=O)[C@@H](CC(C)C)N(C)C(=O)[C@@H](C(C)C)NC(=O)[C@@H](CC(C)C)N(C)C(=O)CN(C)C(=O)[C@H](CC)NC1=O (some centres undefined)	6.45
C/C=C/C[C@@H](C)[C@@H](O)C1NC(=O)[C@H](C(C)C)N(C)C(=O)[C@H](CC(C)C)N(C)C(=O)[C@H](CC(C)C)N(C)C(=O)[C@@H](C)NC(=O)[C@H](C)NC(=O)[C@@H](CC(C)C)N(C)C(=O)[C@@H](C(C)C)NC(=O)[C@@H](CC(C)C)N(C)C(=O)CN(C)C(=O)[C@H](C(C)C)NC1=O (some centres undefined)	> 10
C/C=C/C[C@@H](C)[C@@H](O)C1NC(=O)[C@H](C(C)C)N(C)C(=O)[C@H](CC(C)C)N(C)C(=O)[C@H](CC(C)C)N(C)C(=O)[C@@H](C)NC(=O)[C@H](C)NC(=O)[C@@H](CC(C)C)N(C)C(=O)[C@@H](C(C)C)NC(=O)[C@@H](CC(C)C)N(C)C(=O)CN(C)C(=O)[C@H]([C@@H](C)O)NC1=O (some centres undefined)	5.5
C/C=C/C[C@@H](C)[C@@H](O)[C@H]1C(=O)N[C@@H](CC)C(=O)N(C)CC(=O)N[C@@H]([C@@H](C)CC)C(=O)N[C@@H](C(C)C)C(=O)N(C)[C@@H](CC(C)C)C(=O)N[C@@H](C)C(=O)N[C@H](C)C(=O)N(C)[C@@H](CC(C)C)C(=O)N(C)[C@@H](CC(C)C)C(=O)N(C)[C@@H](C(C)C)C(=O)N1C	> 5
CC/C=C/C[C@@H](C)[C@@H](O)[C@H]1C(=O)N[C@@H](CC)C(=O)N(C)CC(=O)N(C)[C@@H](Cc2ccccc2)C(=O)N[C@@H](C(C)C)C(=O)N(C)[C@@H](CC(C)C)C(=O)N[C@@H](C)C(=O)N[C@H](C)C(=O)N(C)[C@@H](CC(C)C)C(=O)N(C)[C@@H](CC(C)C)C(=O)N(C)[C@@H](C(C)C)C(=O)N1C	> 10
C/C=C/C[C@@H](C)[C@@H](O)[C@H]1C(=O)N[C@@H](CC)C(=O)N(C)CC(=O)N(C)[C@H](CC(C)C)C(=O)N[C@H](C(C)C)C(=O)N(C)[C@H](CC(C)C)C(=O)N[C@@H](C)C(=O)N[C@H](C)C(=O)N(C)[C@@H](CC(C)C)C(=O)N(C)[C@@H](CC(C)C)C(=O)N(C)[C@H]([C@H](C)CC)C(=O)N1C	1.57

These compounds were tested against T2, fMet-Leu-Phe receptor (Homo sapiens) (UniProt P21462) (assay: Inhibitory activity against Human formylpeptide receptor (FPR) of human leukemia HL-60 cells). Details: not given.
T2 sequence (whole entry): T1 sequence (P21462 whole entry)
Type: cell-based
In short: as §1

SMILES	IC20 [µM]
C/C=C/C[C@@H](C)[C@@H](O)C1NC(=O)[C@H](C(C)C)N(C)C(=O)[C@H](CC(C)C)N(C)C(=O)[C@H](CC(C)C)N(C)C(=O)[C@@H](C)NC(=O)[C@H](C)NC(=O)[C@@H](CC(C)C)N(C)C(=O)[C@@H](C(C)C)NC(=O)[C@@H](CC(C)C)N(C)C(=O)CN(C)C(=O)[C@H](CC)NC1=O (some centres undefined)	1.9
C/C=C/C[C@@H](C)[C@@H](O)C1NC(=O)[C@H](C(C)C)N(C)C(=O)[C@H](CC(C)C)N(C)C(=O)[C@H](CC(C)C)N(C)C(=O)[C@@H](C)NC(=O)[C@H](C)NC(=O)[C@@H](CC(C)C)N(C)C(=O)[C@@H](C(C)C)NC(=O)[C@@H](CC(C)C)N(C)C(=O)CN(C)C(=O)[C@H](C(C)C)NC1=O (some centres undefined)	2
C/C=C/C[C@@H](C)[C@@H](O)C1NC(=O)[C@H](C(C)C)N(C)C(=O)[C@H](CC(C)C)N(C)C(=O)[C@H](CC(C)C)N(C)C(=O)[C@@H](C)NC(=O)[C@H](C)NC(=O)[C@@H](CC(C)C)N(C)C(=O)[C@@H](C(C)C)NC(=O)[C@@H](CC(C)C)N(C)C(=O)CN(C)C(=O)[C@H]([C@@H](C)O)NC1=O (some centres undefined)	1.5
C/C=C/C[C@@H](C)[C@@H](O)[C@H]1C(=O)N[C@@H](CC)C(=O)N(C)CC(=O)N(C)[C@H](CC(C)C)C(=O)N[C@H](C(C)C)C(=O)N(C)[C@H](CC(C)C)C(=O)N[C@@H](C)C(=O)N[C@H](C)C(=O)N(C)[C@@H](CC(C)C)C(=O)N(C)[C@@H](CC(C)C)C(=O)N(C)[C@H]([C@H](C)CC)C(=O)N1C	0.29
